≈ marks a conversion by molar mass, not a printed value.
Experiments:
Format in all cases: functional
Enterococcus faecium [1] = assay: Antibacterial activity against Enterococcus faecium 14-5 after 18 to 24 hrs
In short: (§1)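 MIC by standard NCCLS reference procedure (M100-S11); lowest concentration of compound inhibiting visible bacterial growth after incubation at 35 °C for 18–24 h, read as complete inhibition of growth. Ciprofloxacin, levofloxacin and moxifloxacin run alongside as reference agents.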

Pseudomonas aeruginosa [2] = assay: Antibacterial activity against Pseudomonas aeruginosa 14-14 after 18 to 24 hrs; in short: as §1
Staphylococcus aureus [3] = assay: Antibacterial activity against methicillin-sensitive Staphylococcus aureus 14-2 after 18 to 24 hrs; in short: as §1
[4] = tested on: Staphylococcus epidermidis; assay: Antibacterial activity against methicillin-resistant Staphylococcus epidermidis 14-37 after 18 to 24 hrs
Klebsiella pneumoniae [5] = assay: Antibacterial activity against Klebsiella pneumoniae 14-4 after 18 to 24 hrs; in short: as §1
Klebsiella pneumoniae [6] = assay: Antibacterial activity against ESBL-positive Klebsiella pneumoniae 14-18 after 18 to 24 hrs; in short: as §1
Klebsiella pneumoniae [7] = assay: Antibacterial activity against Klebsiella pneumoniae 14-3 after 18 to 24 hrs; in short: as §1
Staphylococcus aureus [8] = assay: Antibacterial activity against methicillin-resistant Staphylococcus aureus 14-5 after 18 to 24 hrs
Enterococcus faecium [9] = assay: Antibacterial activity against Enterococcus faecium 14-2 after 18 to 24 hrs; in short: as §1
Klebsiella pneumoniae [10] = assay: Antibacterial activity against ESBL-positive Klebsiella pneumoniae 14-17 after 18 to 24 hrs; in short: as §1
Klebsiella pneumoniae [11] = assay: Antibacterial activity against ESBL-positive Klebsiella pneumoniae 14-19 after 18 to 24 hrs; in short: as §1
Escherichia coli [12] = assay: Antibacterial activity against Escherichia coli 14-1 after 18 to 24 hrs; in short: as §1
Streptococcus pneumoniae = assay: Antibacterial activity against Streptococcus pneumoniae ATCC 19615 after 18 to 24 hrs; in short: as §1
Staphylococcus aureus [13] = assay: Antibacterial activity against methicillin-resistant Staphylococcus aureus 14-4 after 18 to 24 hrs
Staphylococcus aureus [14] = assay: Antibacterial activity against methicillin-sensitive Staphylococcus aureus 14-3 after 18 to 24 hrs; in short: as §1
[15] = tested on: Staphylococcus epidermidis; assay: Antibacterial activity against methicillin-resistant Staphylococcus epidermidis 14-39 after 18 to 24 hrs
Klebsiella pneumoniae [16] = assay: Antibacterial activity against Klebsiella pneumoniae 14-2 after 18 to 24 hrs; in short: as §1
Enterococcus faecalis [17] = assay: Antibacterial activity against Enterococcus faecalis 14-2 after 18 to 24 hrs; in short: as §1
Staphylococcus aureus [18] = assay: Antibacterial activity against methicillin-sensitive Staphylococcus aureus 14-1 after 18 to 24 hrs; in short: as §1
Pseudomonas aeruginosa [19] = assay: Antibacterial activity against Pseudomonas aeruginosa 14-9 after 18 to 24 hrs; in short: as §1
Pseudomonas aeruginosa [20] = assay: Antibacterial activity against Pseudomonas aeruginosa 14-16 after 18 to 24 hrs; in short: as §1
Enterococcus faecium [21] = assay: Antibacterial activity against Enterococcus faecium 14-6 after 18 to 24 hrs; in short: as §1
Klebsiella pneumoniae [22] = assay: Antibacterial activity against Klebsiella pneumoniae 14-1 after 18 to 24 hrs; in short: as §1
[23] = tested on: Staphylococcus epidermidis; assay: Antibacterial activity against methicillin-resistant Staphylococcus epidermidis 14-21 after 18 to 24 hrs
Enterococcus faecalis [24] = assay: Antibacterial activity against Enterococcus faecalis 14-1 after 18 to 24 hrs; in short: as §1
Staphylococcus aureus [25] = assay: Antibacterial activity against Staphylococcus aureus CMCC 26003 after 18 to 24 hrs; in short: as §1
Escherichia coli [26] = assay: Antibacterial activity against ESBL-positive Escherichia coli 14-2 after 18 to 24 hrs; in short: as §1
Pseudomonas aeruginosa [27] = assay: Antibacterial activity against Pseudomonas aeruginosa 14-15 after 18 to 24 hrs; in short: as §1
Escherichia coli [28] = assay: Antibacterial activity against Escherichia coli 14-2 after 18 to 24 hrs; in short: as §1
[29] = tested on: Staphylococcus epidermidis; assay: Antibacterial activity against methicillin-resistant Staphylococcus epidermidis 14-22 after 18 to 24 hrs
[30] = tested on: Staphylococcus epidermidis; assay: Antibacterial activity against methicillin-sensitive Staphylococcus epidermidis 14-2 after 18 to 24 hrs; in short: as §1
Staphylococcus aureus [31] = assay: Antibacterial activity against methicillin-sensitive Staphylococcus aureus 14-4 after 18 to 24 hrs; in short: as §1
Enterococcus faecium [32] = assay: Antibacterial activity against Enterococcus faecium 14-1 after 18 to 24 hrs; in short: as §1
[33] = tested on: Mycobacterium tuberculosis; assay: Antimycobacterial activity against Mycobacterium tuberculosis H37Rv ATCC 27294 by alamar blue assay
In short: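 Microplate Alamar Blue Assay; MIC is the lowest concentration giving ≥90% reduction in fluorescence relative to the mean of replicate bacterium-only controls. MDR strain 6133 is resistant to isoniazid and rifampicin.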

Pseudomonas aeruginosa [34] = assay: Antibacterial activity against Pseudomonas aeruginosa ATCC 27853 after 18 to 24 hrs; in short: as §1
Escherichia coli [35] = assay: Antibacterial activity against ESBL-positive Escherichia coli 14-1 after 18 to 24 hrs; in short: as §1
Escherichia coli [36] = assay: Antibacterial activity against Escherichia coli ATCC 25922 after 18 to 24 hrs; in short: as §1
Pseudomonas aeruginosa [37] = assay: Antibacterial activity against Pseudomonas aeruginosa 14-19 after 18 to 24 hrs; in short: as §1

SMILES | MIC (Enterococcus faecium [1]) [µg/mL] | MIC (Pseudomonas aeruginosa [2]) [µg/mL] | MIC (Staphylococcus aureus [3]) [µg/mL] | MIC [4] [µg/mL] | MIC (Klebsiella pneumoniae [5]) [µg/mL] | MIC (Klebsiella pneumoniae [6]) [µg/mL] | MIC (Klebsiella pneumoniae [7]) [µg/mL] | MIC (Staphylococcus aureus [8]) [µg/mL] | MIC (Enterococcus faecium [9]) [µg/mL] | MIC (Klebsiella pneumoniae [10]) [µg/mL] | MIC (Klebsiella pneumoniae [11]) [µg/mL] | MIC (Escherichia coli [12]) [µg/mL] | MIC (Streptococcus pneumoniae) [µg/mL] | MIC (Staphylococcus aureus [13]) [µg/mL] | MIC (Staphylococcus aureus [14]) [µg/mL] | MIC [15] [µg/mL] | MIC (Klebsiella pneumoniae [16]) [µg/mL] | MIC (Enterococcus faecalis [17]) [µg/mL] | MIC (Staphylococcus aureus [18]) [µg/mL] | MIC (Pseudomonas aeruginosa [19]) [µg/mL] | other results
CC1(CN)CN(c2nc3c(cc2F)c(=O)c(C(=O)O)cn3[C@@H]2C[C@@H]2F)C/C1=N\OCc1ccccc1 (stereo partly specified) | 8 (≈ 16.1 µM) | 32 (≈ 64.3 µM) | < 0.008 | 16 (≈ 32.2 µM) | > 128 | 32 (≈ 64.3 µM) | 128 (≈ 257 µM) | 4 (≈ 8.04 µM) | 4 (≈ 8.04 µM) | 16 (≈ 32.2 µM) | 64 (≈ 129 µM) | > 128 | < 0.008 | 8 (≈ 16.1 µM) | < 0.008 | 16 (≈ 32.2 µM) | > 128 | 0.25 (≈ 0.503 µM) | 2 (≈ 4.02 µM) | 16 (≈ 32.2 µM) | MIC (Pseudomonas aeruginosa [20]): 32 µg/mL (≈ 64.3 µM); MIC (Enterococcus faecium [21]): 8 µg/mL (≈ 16.1 µM); MIC (Klebsiella pneumoniae [22]): 128 µg/mL (≈ 257 µM); MIC [23]: 4 µg/mL (≈ 8.04 µM); MIC (Enterococcus faecalis [24]): 32 µg/mL (≈ 64.3 µM); MIC (Staphylococcus aureus [25]): < 0.008 µg/mL; MIC (Escherichia coli [26]): > 128 µg/mL; MIC (Pseudomonas aeruginosa [27]): 32 µg/mL (≈ 64.3 µM); MIC (Escherichia coli [28]): > 128 µg/mL; MIC [29]: 4 µg/mL (≈ 8.04 µM); MIC [30]: 16 µg/mL (≈ 32.2 µM); MIC (Staphylococcus aureus [31]): < 0.008 µg/mL; MIC (Enterococcus faecium [32]): 4 µg/mL (≈ 8.04 µM); MIC90 [33]: 0.514 µg/mL (≈ 1.03 µM); MIC (Pseudomonas aeruginosa [34]): 8 µg/mL (≈ 16.1 µM); MIC (Escherichia coli [35]): 8 µg/mL (≈ 16.1 µM); MIC (Escherichia coli [36]): 0.125 µg/mL (≈ 0.251 µM); MIC (Pseudomonas aeruginosa [37]): 8 µg/mL (≈ 16.1 µM)
CO/N=C1\CN(c2nc3c(cc2F)c(=O)c(C(=O)O)cn3[C@@H]2C[C@@H]2F)CC1(C)N (stereo partly specified) | > 128 | 32 (≈ 78.6 µM) | 0.5 (≈ 1.23 µM) | 32 (≈ 78.6 µM) | > 128 | 32 (≈ 78.6 µM) | > 128 | 128 (≈ 314 µM) | > 128 | 16 (≈ 39.3 µM) | > 128 | > 128 | 0.25 (≈ 0.614 µM) | 128 (≈ 314 µM) | 0.5 (≈ 1.23 µM) | 64 (≈ 157 µM) | > 128 | 2 (≈ 4.91 µM) | 16 (≈ 39.3 µM) | 16 (≈ 39.3 µM) | MIC (Pseudomonas aeruginosa [20]): 32 µg/mL (≈ 78.6 µM); MIC (Enterococcus faecium [21]): > 128 µg/mL; MIC (Klebsiella pneumoniae [22]): > 128 µg/mL; MIC [23]: 128 µg/mL (≈ 314 µM); MIC (Enterococcus faecalis [24]): 128 µg/mL (≈ 314 µM); MIC (Staphylococcus aureus [25]): 0.25 µg/mL (≈ 0.614 µM); MIC (Escherichia coli [26]): > 128 µg/mL; MIC (Pseudomonas aeruginosa [27]): 32 µg/mL (≈ 78.6 µM); MIC (Escherichia coli [28]): > 128 µg/mL; MIC [29]: 32 µg/mL (≈ 78.6 µM); MIC [30]: > 128 µg/mL; MIC (Staphylococcus aureus [31]): 0.5 µg/mL (≈ 1.23 µM); MIC (Enterococcus faecium [32]): > 128 µg/mL; MIC90 [33]: 0.392 µg/mL (≈ 0.962 µM); MIC (Pseudomonas aeruginosa [34]): 8 µg/mL (≈ 19.6 µM); MIC (Escherichia coli [35]): 32 µg/mL (≈ 78.6 µM); MIC (Escherichia coli [36]): 0.5 µg/mL (≈ 1.23 µM); MIC (Pseudomonas aeruginosa [37]): 32 µg/mL (≈ 78.6 µM)

Reference: ChEMBL document CHEMBL3632558, “Synthesis, antimycobacterial and antibacterial activity of l-[(1R,2S)-2-fluorocyclopropyl]naphthyridone derivatives containing an oxime-functionalized pyrrolidine moiety” (2015)
